In ChEMBL document CHEMBL2086356, “Identification of a novel family of BRAF(V600E) inhibitors” (J Med Chem, 2012):
Calls of active or inactive are those of the source. The calls are words filed in the database; no cut-off is given here.

Legend:
[1] = target: Serine/threonine-protein kinase B-raf (Homo sapiens, UniProt P15056, V600E); experiment: Inhibition of human 6x-His tagged BRAF V600E mutant expressed in Sf9 cells by ELISA based kinase assay
In short: (§1)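 Enzyme at about 28–30 nM was preincubated with compound for 1 h at RT, then added to glutathione-plate-bound GST-MEK-His (50 μg/mL). Reaction in HEPES pH 7.0 with MgCl2 and 100 μM ATP ran 30 min at 37 °C. Read-out was anti-phospho-MEK1/2 then HRP chemiluminescence. Run in duplicate or triplicate; IC50 from a four-parameter logistic fit.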

[2] = target: T1, Serine/threonine-protein kinase B-raf (Homo sapiens, UniProt P15056); experiment: Inhibition of human 6x-His tagged wild type BRAF expressed in Sf9 cells by ELISA based kinase assay; in short: as §1
Homo sapiens [3] = species: Homo sapiens; experiment: Selectivity ratio of IC50 for human 6x-His tagged wild type BRAF to IC50 for human 6x-His tagged BRAF V600E mutant
FOM = experiment: Antiproliferative activity against human FOM cells by MTS assay; assay type: functional, cell-based
In short: (§2)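 451Lu melanoma cells were grown in DMEM with 5% FBS, and primary melanocytes (FOM) and fibroblasts (FF) were taken from neonatal foreskin epidermis. Cells were seeded at 5000/well, left to adhere overnight, then exposed to rising compound doses or DMSO for 72 h. Read-out was MTS absorbance at 490 nm, normalized to DMSO wells. At least 4 wells per condition; experiment done in triplicate.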

[4] = target: Serine/threonine-protein kinase pim-1 (Homo sapiens) (UniProt P11309); experiment: Inhibition of PIM1 assessed as residual activity at 1 uM
[5] = Inhibition of p70S6K assessed as residual activity at 1 uM by scintillation counter in presence of gamma-P32 ATP
In short: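 p70S6K (20 nM) was preincubated with inhibitor at RT in 20 mM MOPS, 30 mM MgCl2, 0.8 μg/μL BSA, 5% DMSO, pH 7.0, with S6 kinase/Rsk2 peptide (3.6 μM). After 15 min, ATP was added to 100 μM with γ-32P ATP and run 30 min. Product was captured on P81 paper, washed with phosphoric acid, and counted by scintillation. Remaining activity was measured at 1 μM, mean of n = 3.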

[6] = target: RAF proto-oncogene serine/threonine-protein kinase (Homo sapiens) (UniProt P04049); experiment: Inhibition of CRAF assessed as residual activity at 1 uM by ELISA based kinase assay
In short: (§3)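 Single-point ELISA kinase assay at 1 μM inhibitor, reading phospho-MEK on immobilized GST-MEK-His. CRAF at 20–30 nM enzyme with 100 μM ATP; BRAF WT or V600E kinase domain (Sf9-expressed, 6xHis) under the same assay conditions. Remaining activity reported as mean of n = 3.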

[7] = test system: Serine/threonine-protein kinase B-raf (Homo sapiens), P15056 [V600E]; experiment: Inhibition of B-Raf V600E mutant-mediated MEK phosphorylation in human 451LU cells by Western blotting
[8] = Inhibition of GSK3 assessed as residual activity at 1 uM
[9] = target: Phosphatidylinositol 4,5-bisphosphate 3-kinase catalytic subunit alpha isoform (Homo sapiens) (UniProt P42336); experiment: Inhibition of PI3Kalpha assessed as residual activity at 1 uM
[10] = test system: Serine/threonine-protein kinase B-raf (Homo sapiens), P15056 [V600E]; experiment: Inhibition of human 6x-His tagged BRAF V600E mutant expressed in Sf9 cells assessed as residual activity at 1 uM by ELISA based kinase assay; in short: as §3
[11] = target: T1, Serine/threonine-protein kinase B-raf; experiment: Inhibition of human 6x-His tagged wild type BRAF expressed in Sf9 cells assessed as residual activity at 1 uM by ELISA based kinase assay; in short: as §3
[12] = target: Phosphatidylinositol 4,5-bisphosphate 3-kinase catalytic subunit gamma isoform (Homo sapiens) (UniProt P48736); experiment: Inhibition of PI3Kgamma assessed as residual activity at 1 uM
[13] = target: Serine/threonine-protein kinase PAK 1 (Homo sapiens) (UniProt Q13153); experiment: Inhibition of PAK1 assessed as residual activity at 1 uM
FF2508 = experiment: Antiproliferative activity against human FF2508 cells by MTS assay; assay type: functional, cell-based; in short: as §2
Homo sapiens [14] = species: Homo sapiens; experiment: Antiproliferative activity against human 451LU cells harboring BRAF V600E mutant by MTS assay; assay type: functional, cell-based; in short: as §2

Chain of Serine/threonine-protein kinase B-raf (Homo sapiens, UniProt P15056, V600E) (P15056 2-766 V600E limits assumed): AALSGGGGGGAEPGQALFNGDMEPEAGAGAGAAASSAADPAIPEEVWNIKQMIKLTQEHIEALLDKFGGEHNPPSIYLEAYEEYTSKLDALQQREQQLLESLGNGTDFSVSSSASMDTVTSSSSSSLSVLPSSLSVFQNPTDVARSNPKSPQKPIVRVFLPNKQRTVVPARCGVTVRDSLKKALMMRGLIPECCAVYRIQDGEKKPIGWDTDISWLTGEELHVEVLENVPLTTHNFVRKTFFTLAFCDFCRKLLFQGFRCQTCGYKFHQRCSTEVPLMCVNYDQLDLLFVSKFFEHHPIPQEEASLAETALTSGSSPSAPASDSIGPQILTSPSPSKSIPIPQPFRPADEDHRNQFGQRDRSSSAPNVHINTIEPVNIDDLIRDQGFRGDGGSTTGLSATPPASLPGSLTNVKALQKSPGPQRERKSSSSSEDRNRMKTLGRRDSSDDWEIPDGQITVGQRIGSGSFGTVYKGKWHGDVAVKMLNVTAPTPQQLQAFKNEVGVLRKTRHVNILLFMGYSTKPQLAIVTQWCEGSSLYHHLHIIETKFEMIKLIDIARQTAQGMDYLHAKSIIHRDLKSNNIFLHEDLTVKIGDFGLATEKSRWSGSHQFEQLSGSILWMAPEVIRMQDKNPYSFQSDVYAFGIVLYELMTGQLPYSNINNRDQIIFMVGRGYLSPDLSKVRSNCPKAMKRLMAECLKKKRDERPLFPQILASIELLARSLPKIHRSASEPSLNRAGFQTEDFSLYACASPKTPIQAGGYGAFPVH
T1 sequence (P15056 whole entry): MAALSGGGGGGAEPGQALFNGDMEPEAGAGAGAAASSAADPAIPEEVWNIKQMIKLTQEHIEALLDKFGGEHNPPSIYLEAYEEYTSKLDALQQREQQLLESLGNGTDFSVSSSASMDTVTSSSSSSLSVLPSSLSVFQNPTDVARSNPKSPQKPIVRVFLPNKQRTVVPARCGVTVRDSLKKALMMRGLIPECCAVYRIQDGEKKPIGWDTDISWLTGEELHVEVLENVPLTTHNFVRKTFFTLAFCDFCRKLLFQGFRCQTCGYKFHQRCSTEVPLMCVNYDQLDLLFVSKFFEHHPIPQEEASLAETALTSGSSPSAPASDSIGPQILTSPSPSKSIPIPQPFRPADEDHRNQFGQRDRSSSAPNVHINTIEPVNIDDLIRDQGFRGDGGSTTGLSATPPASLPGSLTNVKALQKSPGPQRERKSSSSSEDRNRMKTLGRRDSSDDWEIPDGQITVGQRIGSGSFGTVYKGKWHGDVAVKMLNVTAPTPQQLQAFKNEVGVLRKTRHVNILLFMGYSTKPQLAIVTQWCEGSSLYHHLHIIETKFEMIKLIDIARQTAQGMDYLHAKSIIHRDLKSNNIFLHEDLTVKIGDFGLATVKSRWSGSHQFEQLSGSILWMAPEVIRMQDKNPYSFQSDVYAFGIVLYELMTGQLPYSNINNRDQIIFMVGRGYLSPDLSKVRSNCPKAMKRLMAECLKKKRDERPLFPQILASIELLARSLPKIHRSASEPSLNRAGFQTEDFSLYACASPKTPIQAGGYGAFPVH
Chain of Serine/threonine-protein kinase B-raf (Homo sapiens), P15056 [V600E] (P15056 whole entry V600E): as the sequence (P15056 whole entry) above, with V600E counted along it
Chain of Serine/threonine-protein kinase pim-1 (Homo sapiens) (P11309 whole entry, looked up): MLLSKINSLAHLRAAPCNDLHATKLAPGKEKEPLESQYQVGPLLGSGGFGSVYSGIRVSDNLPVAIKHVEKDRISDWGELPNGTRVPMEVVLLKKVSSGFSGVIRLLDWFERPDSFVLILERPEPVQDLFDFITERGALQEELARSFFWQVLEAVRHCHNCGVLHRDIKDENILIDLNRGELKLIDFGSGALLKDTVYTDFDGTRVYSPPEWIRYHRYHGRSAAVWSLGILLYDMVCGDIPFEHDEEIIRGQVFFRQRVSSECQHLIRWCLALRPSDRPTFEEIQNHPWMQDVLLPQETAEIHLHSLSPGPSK
Chain of Phosphatidylinositol 4,5-bisphosphate 3-kinase catalytic subunit gamma isoform (Homo sapiens) (P48736 whole entry, looked up, canonical isoform): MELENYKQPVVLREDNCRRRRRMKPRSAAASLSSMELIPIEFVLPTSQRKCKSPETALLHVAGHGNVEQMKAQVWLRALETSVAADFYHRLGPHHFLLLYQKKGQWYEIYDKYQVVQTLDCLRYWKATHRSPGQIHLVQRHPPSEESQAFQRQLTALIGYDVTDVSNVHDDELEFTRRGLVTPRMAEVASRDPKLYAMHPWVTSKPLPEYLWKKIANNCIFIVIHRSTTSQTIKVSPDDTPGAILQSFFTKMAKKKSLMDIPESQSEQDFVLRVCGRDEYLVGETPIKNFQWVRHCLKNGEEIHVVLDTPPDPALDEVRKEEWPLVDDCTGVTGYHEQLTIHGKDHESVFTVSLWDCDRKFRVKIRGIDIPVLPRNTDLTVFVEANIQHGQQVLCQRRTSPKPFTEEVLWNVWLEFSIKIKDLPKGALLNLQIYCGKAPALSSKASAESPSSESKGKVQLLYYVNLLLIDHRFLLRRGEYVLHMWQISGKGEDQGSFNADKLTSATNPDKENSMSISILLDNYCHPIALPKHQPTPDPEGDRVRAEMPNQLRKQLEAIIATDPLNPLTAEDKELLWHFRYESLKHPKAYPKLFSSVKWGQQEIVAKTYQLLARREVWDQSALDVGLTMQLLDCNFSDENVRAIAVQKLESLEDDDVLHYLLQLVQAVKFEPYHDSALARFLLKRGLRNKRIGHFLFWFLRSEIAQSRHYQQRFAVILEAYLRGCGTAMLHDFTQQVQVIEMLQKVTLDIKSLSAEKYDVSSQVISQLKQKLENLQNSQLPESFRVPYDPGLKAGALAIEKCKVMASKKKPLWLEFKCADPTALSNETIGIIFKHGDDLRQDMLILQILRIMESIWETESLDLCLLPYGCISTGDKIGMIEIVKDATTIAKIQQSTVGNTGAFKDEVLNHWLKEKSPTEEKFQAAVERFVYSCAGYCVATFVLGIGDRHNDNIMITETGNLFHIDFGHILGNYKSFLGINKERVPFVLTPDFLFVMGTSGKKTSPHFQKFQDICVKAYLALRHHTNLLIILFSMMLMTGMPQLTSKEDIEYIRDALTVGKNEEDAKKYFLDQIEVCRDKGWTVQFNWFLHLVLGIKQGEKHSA
Chain of Serine/threonine-protein kinase PAK 1 (Homo sapiens) (Q13153 whole entry): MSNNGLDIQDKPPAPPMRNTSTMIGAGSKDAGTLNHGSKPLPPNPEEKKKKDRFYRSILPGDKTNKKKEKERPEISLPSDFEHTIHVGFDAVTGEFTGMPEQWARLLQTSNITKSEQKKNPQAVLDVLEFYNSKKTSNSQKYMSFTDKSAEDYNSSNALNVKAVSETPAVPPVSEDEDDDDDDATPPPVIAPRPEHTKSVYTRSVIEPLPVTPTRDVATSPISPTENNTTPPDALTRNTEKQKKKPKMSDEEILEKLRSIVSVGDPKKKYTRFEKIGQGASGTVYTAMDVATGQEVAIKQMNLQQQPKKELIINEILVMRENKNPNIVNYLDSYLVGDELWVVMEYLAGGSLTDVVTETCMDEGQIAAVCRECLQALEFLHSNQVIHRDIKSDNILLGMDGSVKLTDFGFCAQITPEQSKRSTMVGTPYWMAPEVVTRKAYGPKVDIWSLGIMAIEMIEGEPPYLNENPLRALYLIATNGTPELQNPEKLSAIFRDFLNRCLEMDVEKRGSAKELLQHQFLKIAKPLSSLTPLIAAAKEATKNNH
Chain of Phosphatidylinositol 4,5-bisphosphate 3-kinase catalytic subunit alpha isoform (Homo sapiens) (P42336 whole entry, canonical isoform): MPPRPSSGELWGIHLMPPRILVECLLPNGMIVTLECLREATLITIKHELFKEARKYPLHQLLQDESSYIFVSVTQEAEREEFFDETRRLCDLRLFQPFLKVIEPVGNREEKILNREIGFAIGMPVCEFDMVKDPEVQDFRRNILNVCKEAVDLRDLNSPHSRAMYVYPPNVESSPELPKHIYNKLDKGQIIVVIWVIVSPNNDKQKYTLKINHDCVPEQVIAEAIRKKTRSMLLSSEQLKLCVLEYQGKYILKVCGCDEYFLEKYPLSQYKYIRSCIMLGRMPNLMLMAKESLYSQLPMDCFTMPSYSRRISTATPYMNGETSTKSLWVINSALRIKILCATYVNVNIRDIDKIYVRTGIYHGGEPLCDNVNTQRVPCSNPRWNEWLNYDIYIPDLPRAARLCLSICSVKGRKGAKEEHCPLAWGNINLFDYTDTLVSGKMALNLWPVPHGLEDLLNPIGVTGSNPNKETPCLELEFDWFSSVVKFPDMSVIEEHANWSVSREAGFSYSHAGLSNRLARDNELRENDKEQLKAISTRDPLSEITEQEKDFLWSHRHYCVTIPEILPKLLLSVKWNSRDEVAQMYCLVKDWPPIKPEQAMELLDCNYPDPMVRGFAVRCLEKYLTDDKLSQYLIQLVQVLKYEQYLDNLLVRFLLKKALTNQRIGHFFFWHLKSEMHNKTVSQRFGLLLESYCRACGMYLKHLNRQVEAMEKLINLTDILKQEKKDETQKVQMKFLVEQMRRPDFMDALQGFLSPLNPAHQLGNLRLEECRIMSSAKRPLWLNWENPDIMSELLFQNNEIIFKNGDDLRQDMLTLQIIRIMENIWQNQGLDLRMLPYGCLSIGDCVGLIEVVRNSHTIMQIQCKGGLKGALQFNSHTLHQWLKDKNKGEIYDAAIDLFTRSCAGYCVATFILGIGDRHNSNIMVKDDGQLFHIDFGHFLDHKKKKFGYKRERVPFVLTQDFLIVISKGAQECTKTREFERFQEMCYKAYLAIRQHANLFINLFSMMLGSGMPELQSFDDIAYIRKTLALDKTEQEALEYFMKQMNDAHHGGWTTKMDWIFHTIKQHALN

SMILES	IC50 [1]	IC50 [2]	also measured
O=S(=O)(Nc1cc(Sc2ccccn2)c(O)c2ccccc12)c1cccs1	0.19 µM	0.35 µM	–
Oc1c(C(Nc2cccnc2)c2ccsc2)ccc2cccnc12 (stereo not drawn)	0.8 µM	2 µM	Ratio IC50 (Homo sapiens [3]): 2
O=S(=O)(Nc1cc(Sc2ncc[nH]2)c(O)c2ccccc12)c1cccs1	0.12 µM	0.17 µM	Ratio IC50 (Homo sapiens [3]): 2
O=S(=O)(Nc1cc(Sc2ncn[nH]2)c(O)c2ccccc12)c1c(F)ccc(N(Cc2ccccc2)Cc2ccccc2)c1F	3.6 µM	5.8 µM	–
O=S(=O)(Nc1cc(Sc2nc[nH]n2)c(O)c2ccccc12)c1ccc2ccccc2c1	0.15 µM	0.4 µM	–
COc1cc(C(Nc2ccccn2)c2cc(Cl)c3cccnc3c2O)cc(Br)c1O (stereo not drawn)	0.7 µM	3 µM	Ratio IC50 (Homo sapiens [3]): 2
O=S(=O)(Nc1cc(Sc2nnc[nH]2)c(O)c2ccccc12)c1ccc(-c2ccccc2)cc1	0.08 µM	0.22 µM	–
O=C1C(Sc2ncn[nH]2)=C/C(=N\S(=O)(=O)c2cccs2)c2ccccc21	0.19 µM	0.23 µM	–
O=S(=O)(Nc1cc(Br)c(O)c2ccccc12)c1cccs1	0.32 µM	0.34 µM	–
COc1ccc(C(c2ccc3cccnc3c2O)N2CCOCC2)cc1 (stereo not drawn)	0.9 µM	4 µM	Ratio IC50 (Homo sapiens [3]): 2
CC(=O)Nc1ccc(S(=O)(=O)Nc2cc(Sc3nc[nH]n3)c(O)c3ccccc23)cc1	0.14 µM	–	–
CC(=O)Nc1ccc(S(=O)(=O)Nc2cc(Sc3ncn[nH]3)c(O)c3ccccc23)cc1	–	–	Ratio IC50 (Homo sapiens [3]): 2
Cc1cc(C)c2c(=O)n(C(=O)c3cccs3)sc2n1	0.6 µM	0.4 µM	–
CCCCCCCCS(=O)(=O)Nc1cc(Sc2nnc[nH]2)c(O)c2ccccc12	0.72 µM	1.66 µM	–
O=S(=O)(Nc1cc(Sc2ncn[nH]2)c(O)c2ccccc12)c1ccc(-c2ccccc2)cc1	–	–	Activity (FOM): inactive; Activity [4]: 75%; Activity [5]: 75%; Activity [6]: 60%; inhibition [7]: Active; Ratio IC50 (Homo sapiens [3]): 2; Activity [8]: 75%; Activity [9]: 75%; Activity [10]: < 10%; Activity [11]: < 10%; Activity [12]: 75%; Activity [13]: 75%; Activity (FF2508): inactive; Activity (Homo sapiens [14]): Active
O=S(=O)(Nc1cc(Sc2ccccc2)c(O)c2ccccc12)c1cccs1	0.28 µM	0.57 µM	–
O=C1CCC(=O)N1c1ccc(F)c(S(=O)(=O)Nc2cc(Sc3ncn[nH]3)c(O)c3ccccc23)c1F	0.67 µM	0.68 µM	–
O=C(/C=C/S(=O)(=O)c1ccc(Cl)cc1)c1ccc(F)cc1	0.3 µM	0.9 µM	Ratio IC50 (Homo sapiens [3]): 2
Cn1nnnc1Sc1cc(NS(=O)(=O)c2cccs2)c2ccccc2c1O	0.25 µM	0.32 µM	–

Now from value to compound, other results behind:

IC50 [1]	IC50 [2]	SMILES	also measured
0.21 µM	0.19 µM	O=S(=O)(Nc1cc(Sc2nc[nH]n2)c(O)c2ccccc12)c1ccc(C(F)(F)F)cc1	–
–	0.8 µM	Oc1c(C(Nc2ccccn2)c2ccco2)cc(Cl)c2cccnc12 (stereo not drawn)	–
0.52 µM	0.59 µM	O=S(=O)(Nc1cc(Sc2ncn[nH]2)c(O)c2ccccc12)c1c(F)c(F)c(F)c(F)c1F	–
0.14 µM	0.27 µM	CC(=O)N1CCc2cc(S(=O)(=O)Nc3cc(Sc4nc[nH]n4)c(O)c4ccccc34)ccc21	–
0.72 µM	1.47 µM	O=S(=O)(Nc1cc(Sc2cnn[nH]2)c(O)c2ccccc12)c1cccs1	–
6.1 µM	9 µM	O=S(=O)(Nc1ccc(O)c2ccccc12)c1cccs1	–
1.6 µM	2.1 µM	CCCCCCCCCCS(=O)(=O)Nc1cc(Sc2nnc[nH]2)c(O)c2ccccc12	–
0.38 µM	0.45 µM	O=S(=O)(Nc1cc(Cl)c(O)c2ccccc12)c1cccs1	–
